Ends that are not written are not given here.
Columns and labels:
zebrafish embryos = assay: Zebrafish dilated heart phenotype after San MO and cRNA coinjection; assay type: in vivo, Danio rerio (zebrafish); conditions: 1 ng MO injected alone at one-cell stage, scored at 48 hpf
KRIT1 FERM domain = KRIT1 FERM domain (Homo sapiens, UniProt O00522); assay type: binding; conditions: GFP-KRIT1 F123 from HEK293 cell lysates, immunoblot
HUVEC = assay: Immunofluorescence localization of HA-KRIT1 at EC-cell junctions; assay type: cell-based, human; conditions: HA-tagged KRIT1 transfected HUVECs, 24 h, colocalization with VE-cadherin
In short: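 HUVECs in supplemented EC medium, nucleofected with HA-KRIT1 WT or L717,721A, plated on fibronectin-coated coverslips at ~90% confluence, grown 24 h; fixed 3.7% PFA 30 min, 0.2% Triton X-100 5 min, 10% goat serum block 1 h; mouse anti-HA plus rabbit anti-VE-cadherin 3 h RT, Alexa 488/568 secondaries 1 h; spinning-disk confocal, 40× oil, z-slices; ≥3 independent experiments.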

HUVECs = assay: Myosin light chain phosphorylation; assay type: cell-based, human; conditions: siRNA-resistant KRIT1 coexpressed with anti-KRIT1 siRNA in HUVECs, immunoblot
In short: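 HUVECs were kept in supplemented EC medium and nucleofected with anti-KRIT1 siRNA, alone or together with cDNA for WT or L717,721A KRIT1. Phospho-myosin light chain was then assessed by immunoblotting.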

KRIT1 FERM domain, sequence (O00522 420-734 limits assumed): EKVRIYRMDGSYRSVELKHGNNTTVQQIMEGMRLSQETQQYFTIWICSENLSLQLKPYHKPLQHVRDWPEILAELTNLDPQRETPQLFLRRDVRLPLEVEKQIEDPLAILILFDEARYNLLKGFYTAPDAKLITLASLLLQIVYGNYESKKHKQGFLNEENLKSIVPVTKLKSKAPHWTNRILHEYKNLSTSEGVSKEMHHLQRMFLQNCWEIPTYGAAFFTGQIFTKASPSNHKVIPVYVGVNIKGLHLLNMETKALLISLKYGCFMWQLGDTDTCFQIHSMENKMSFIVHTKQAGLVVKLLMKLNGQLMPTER

Substance: 5′-TTGAAGTCTCACTTTTGTCTCCATG-3′ (morpholino, further chemistry not given here) [San MO]
- heart dilation, zebrafish embryos (zebrafish embryos): 95%

Substance: HEG1 C26 NAFA (SRHSCIFPGQYAPSAISDESRRRDYF; not fully specified)
- KRIT1 binding (KRIT1 FERM domain): no effect on KRIT1 binding

Substance: KRIT1: HA-tagged full-length wild-type human KRIT1 expressed in HUVECs
- localization at EC-cell junctions (HUVEC): localized at EC–cell junctions
- effect on increased myosin light chain phosphorylation caused by KRIT1 silencing (HUVECs): reversed this effect
